Source: ChEMBL document CHEMBL5257020, “Discovery of a 9-mer Cationic Peptide (LTX-315) as a Potential First in Class Oncolytic Peptide” (J Med Chem, 2016)
Where a SMILES comes first, the peptide text is derived from it. [ ]: non-standard residue; d: D form. ξ: configuration not given here. Bip = N[C@@H](Cc1ccc(-c2ccccc2)cc1)C(=O)O; ξDip = NC(C(=O)O)C(c1ccccc1)c1ccccc1

How the values were obtained:
[1] = Cytotoxicity against human Hs 445 cells assessed as inhibition of cell proliferation incubated for 4 hrs by MTS assay; format: functional, cell-based; conditions: Hs 445, 4 h
Outline: (§1)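 Cells grown in RPMI-1640 with 2 mM L-glutamine and 10% FBS, plated, then held 24 h at 37 °C. Adherent lines washed once in FBS-free medium. Cells exposed 4 h at 37 °C, 5% CO2 in FBS-free medium to 10 concentrations (1/4 steps, 400 μM top). 1% Triton X-100 served as positive control. MTS/PMS added for 2 h, then OD 490 nm read. IC50 from semilog curves; three independent experiments, quadruplicate wells.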

CEM-VLB = experiment: Cytotoxicity against human CCRF-CEM/VLB cells assessed as inhibition of cell proliferation incubated for 4 hrs by MTS assay; format: functional, cell-based; outline: as §1
RPMI-8226 = experiment: Cytotoxicity against human RPMI-8226 cells assessed as inhibition of cell proliferation incubated for 4 hrs by MTS assay; format: functional, cell-based; conditions: RPMI-8226, 4 h; outline: as §1
A498 = experiment: Cytotoxicity against human A498 cells assessed as inhibition of cell proliferation incubated for 4 hrs by MTS assay; format: functional, cell-based; conditions: A498, 4 h; outline: as §1
[2] = Cytotoxicity against human HUVEC-C cells assessed as inhibition of cell proliferation incubated for 4 hrs by MTS assay; format: toxicity, cell-based; outline: as §1
[3] = Cytotoxicity against human MINO cells assessed as inhibition of cell proliferation incubated for 4 hrs by MTS assay; format: functional, cell-based; outline: as §1
HepG2 = experiment: Cytotoxicity against human HepG2 cells assessed as inhibition of cell proliferation incubated for 4 hrs by MTS assay; format: functional, cell-based; conditions: HepG2, 4 h; outline: as §1
SK-OV-3 = experiment: Cytotoxicity against human SK-OV-3 cells assessed as inhibition of cell proliferation incubated for 4 hrs by MTS assay; format: functional, cell-based; conditions: SK-OV-3, 4 h; outline: as §1
HL60/ADR = experiment: Cytotoxicity against human HL60/ADR cells assessed as inhibition of cell proliferation incubated for 4 hrs by MTS assay; format: functional, cell-based; outline: as §1
NCI-H460 = experiment: Cytotoxicity against human NCI-H460 cells assessed as inhibition of cell proliferation incubated for 4 hrs by MTS assay; format: functional, cell-based; conditions: NCI-H460, 4 h; outline: as §1
[4] = Cytotoxicity against human IGROV(CDDP) cells assessed as inhibition of cell proliferation incubated for 4 hrs by MTS assay; format: functional, cell-based; outline: as §1
Malme-3M = experiment: Cytotoxicity against human Malme-3M cells assessed as inhibition of cell proliferation incubated for 4 hrs by MTS assay; format: functional, cell-based; outline: as §1
MCF7 [5] = experiment: Cytotoxicity against human MCF7 cells transfected with MDR1 assessed as inhibition of cell proliferation incubated for 4 hrs by MTS assay; format: functional, cell-based; conditions: MCF7, 4 h; outline: as §1
MDA-MB-231 = experiment: Cytotoxicity against human MDA-MB-231 cells assessed as inhibition of cell proliferation incubated for 4 hrs by MTS assay; format: functional, cell-based; conditions: MDA-MB-231, 4 h; outline: as §1
K562 = experiment: Cytotoxicity against human K562 cells assessed as inhibition of cell proliferation incubated for 4 hrs by MTS assay; format: functional, cell-based; conditions: K562, 4 h; outline: as §1
OVCAR-3 = experiment: Cytotoxicity against human OVCAR-3 cells assessed as inhibition of cell proliferation incubated for 4 hrs by MTS assay; format: functional, cell-based; conditions: OVCAR-3, 4 h; outline: as §1
KARPAS-299 = experiment: Cytotoxicity against human KARPAS-299 cells assessed as inhibition of cell proliferation incubated for 4 hrs by MTS assay; format: functional, cell-based; conditions: KARPAS-299, 4 h; outline: as §1
[6] = Cytotoxicity against human U-87 MG cells assessed as inhibition of cell proliferation incubated for 4 hrs by MTS assay; format: functional, cell-based, U-87MG ATCC; outline: as §1
Toledo = experiment: Cytotoxicity against human Toledo cells assessed as inhibition of cell proliferation incubated for 4 hrs by MTS assay; format: functional, cell-based; outline: as §1
Raji = experiment: Cytotoxicity against human Raji cells assessed as inhibition of cell proliferation incubated for 4 hrs by MTS assay; format: functional, cell-based; outline: as §1
A-431 = experiment: Cytotoxicity against human A-431 cells assessed as inhibition of cell proliferation incubated for 4 hrs by MTS assay; format: functional, cell-based; conditions: A-431, 4 h; outline: as §1
HT-29 = experiment: Cytotoxicity against human HT-29 cells assessed as inhibition of cell proliferation incubated for 4 hrs by MTS assay; format: functional, cell-based; conditions: HT-29, 4 h; outline: as §1
A20 = experiment: Cytotoxicity against mouse A20 lymphoma cells assessed as inhibition of cell proliferation incubated for 4 hrs by MTT assay; format: functional, cell-based; conditions: A20, 4 h
Outline: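 Murine A20 cells cultured in RPMI-1640 with 2 mM L-glutamine, 1.5 g/L sodium bicarbonate, 4.5 g/L glucose, 10 mM HEPES, 1.0 mM sodium pyruvate, 0.05 mM 2-mercaptoethanol and 10% FBS, without antibiotics, at 37 °C, 5% CO2. IC50 from three or more independent measurements, given as mean ± SD.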

CCRF-CEM = experiment: Cytotoxicity against human CCRF-CEM cells assessed as inhibition of cell proliferation incubated for 4 hrs by MTS assay; format: functional, cell-based; outline: as §1
Daudi = experiment: Cytotoxicity against human Daudi cells assessed as inhibition of cell proliferation incubated for 4 hrs by MTS assay; format: functional, cell-based; outline: as §1
[7] = Cytotoxicity against human MRC5 cells assessed as inhibition of cell proliferation incubated for 4 hrs by MTT assay; format: toxicity, cell-based
Outline: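 MRC-5 human embryonic lung fibroblasts cultured in MEM with 2 mM L-glutamine and 10% FBS, without antibiotics, at 37 °C in humidified 5% CO2. Cultures were tested for mycoplasma. IC50 from three or more independent measurements, given as mean ± SD.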

HCT-116 = experiment: Cytotoxicity against human HCT-116 cells assessed as inhibition of cell proliferation incubated for 4 hrs by MTS assay; format: functional, cell-based; conditions: HCT-116, 4 h; outline: as §1
SU-DHL-1 = experiment: Cytotoxicity against human SU-DHL-1 cells assessed as inhibition of cell proliferation incubated for 4 hrs by MTS assay; format: functional, cell-based; conditions: SU-DHL-1, 4 h; outline: as §1
A549 = experiment: Cytotoxicity against human A549 cells assessed as inhibition of cell proliferation incubated for 4 hrs by MTS assay; format: functional, cell-based; conditions: A549, 4 h; outline: as §1
MCF7 [8] = experiment: Cytotoxicity against human MCF7 cells assessed as inhibition of cell proliferation incubated for 4 hrs by MTS assay; format: functional, cell-based; conditions: MCF7, 4 h; outline: as §1
T47D = experiment: Cytotoxicity against human T47D cells assessed as inhibition of cell proliferation incubated for 4 hrs by MTS assay; format: functional, cell-based; outline: as §1
U-937 = experiment: Cytotoxicity against human U-937 cells assessed as inhibition of cell proliferation incubated for 4 hrs by MTS assay; format: functional, cell-based; conditions: U-937, 4 h; outline: as §1
COLO 205 = experiment: Cytotoxicity against human COLO 205 cells assessed as inhibition of cell proliferation incubated for 4 hrs by MTS assay; format: functional, cell-based; conditions: COLO 205, 4 h; outline: as §1
PANC-1 = experiment: Cytotoxicity against human PANC-1 cells assessed as inhibition of cell proliferation incubated for 4 hrs by MTS assay; format: functional, cell-based; conditions: PANC-1, 4 h; outline: as §1
NAMALVA = experiment: Cytotoxicity against human NAMALVA cells assessed as inhibition of cell proliferation incubated for 4 hrs by MTS assay; format: functional, cell-based; outline: as §1
SK-MEL-2 = experiment: Cytotoxicity against human SK-MEL-2 cells assessed as inhibition of cell proliferation incubated for 4 hrs by MTS assay; format: functional, cell-based; conditions: SK-MEL-2, 4 h; outline: as §1
HL-60 = experiment: Cytotoxicity against human HL-60 cells assessed as inhibition of cell proliferation incubated for 4 hrs by MTS assay; format: functional, cell-based; conditions: HL-60, 4 h; outline: as §1
SK-HEP1 = experiment: Cytotoxicity against human SK-HEP1 cells assessed as inhibition of cell proliferation incubated for 4 hrs by MTS assay; format: functional, cell-based; conditions: SK-HEP1, 4 h; outline: as §1

Row | SMILES | IC50 [1] | IC50 (CEM-VLB) | IC50 (RPMI-8226) | IC50 (A498) | IC50 at 4 h [2] | IC50 [3] | IC50 (HepG2) | IC50 (SK-OV-3) | IC50 (HL60/ADR) | IC50 (NCI-H460) | IC50 [4] | IC50 (Malme-3M) | IC50 (MCF7 [5]) | IC50 (MDA-MB-231) | IC50 (K562) | IC50 (OVCAR-3) | IC50 (KARPAS-299) | IC50 [6] | IC50 (Toledo) | IC50 (Raji) | other results
1 | N=C(N)NCCC[C@H](NC(=O)[C@H](Cc1c[nH]c2ccccc12)NC(=O)[C@H](Cc1c[nH]c2ccccc12)NC(=O)[C@H](CCCNC(=N)N)NC(=O)[C@H](CCCNC(=N)N)NC(=O)C(NC(=O)[C@H](Cc1c[nH]c2ccccc12)NC(=O)[C@H](CCCNC(=N)N)NC(=O)[C@@H](N)CCCNC(=N)N)C(c1ccccc1)c1ccccc1)C(N)=O (stereo partly specified) (H-RRW[ξDip]RRWWR-NH2) | 2.2 µM | 3.6 µM | 4.1 µM | 5.7 µM | 19.4 µM | 5.2 µM | 16.6 µM | 7.4 µM | 6 µM | 9.3 µM | 5.5 µM | 10.4 µM | 6.6 µM | 7.6 µM | 7 µM | 8.4 µM | 8.2 µM | 13.1 µM | 3 µM | 11.3 µM | IC50 (A-431): 5.5 µM; IC50 (HT-29): 11.5 µM; IC50 (A20): 6.7 µM; IC50 (CCRF-CEM): 5.6 µM; IC50 (Daudi): 4.7 µM; IC50 at 4 h [7]: 76 µM; IC50 (HCT-116): 4.8 µM; IC50 (SU-DHL-1): 5 µM; IC50 (A549): 7.3 µM; IC50 (MCF7 [8]): 5.5 µM; IC50 (T47D): 3.5 µM; IC50 (U-937): 2.6 µM; IC50 (COLO 205): 6.7 µM; IC50 (PANC-1): 12.5 µM; IC50 (NAMALVA): 5.3 µM; IC50 (SK-MEL-2): 10.6 µM; IC50 (HL-60): 6.7 µM; IC50 (SK-HEP1): 6.3 µM
2 | NCCCC[C@H](NC(=O)[C@H](Cc1c[nH]c2ccccc12)NC(=O)[C@H](Cc1c[nH]c2ccccc12)NC(=O)[C@H](CCCCN)NC(=O)[C@H](CCCCN)NC(=O)[C@H](Cc1c[nH]c2ccccc12)NC(=O)[C@H](Cc1ccc(-c2ccccc2)cc1)NC(=O)[C@H](CCCCN)NC(=O)[C@@H](N)CCCCN)C(N)=O (H-KK[Bip]WKKWWK-NH2) | 2.5 µM | 4 µM | 4.1 µM | 6.4 µM | 33 µM | 5.9 µM | 8.7 µM | 12.6 µM | 4.9 µM | 8.7 µM | 6.6 µM | 7.1 µM | 4.9 µM | 9.3 µM | 7.4 µM | 14.1 µM | 8.7 µM | 16.9 µM | 5.4 µM | 8.7 µM | IC50 (A-431): 7.1 µM; IC50 (HT-29): 8.9 µM; IC50 (A20): 8.3 µM; IC50 (CCRF-CEM): 5.3 µM; IC50 (Daudi): 7.9 µM; IC50 at 4 h [7]: 87 µM; IC50 (HCT-116): 8.6 µM; IC50 (SU-DHL-1): 5.6 µM; IC50 (A549): 7.8 µM; IC50 (MCF7 [8]): 4.6 µM; IC50 (T47D): 2.4 µM; IC50 (U-937): 2.7 µM; IC50 (COLO 205): 5.7 µM; IC50 (PANC-1): 9.5 µM; IC50 (NAMALVA): 6.5 µM; IC50 (SK-MEL-2): 11 µM; IC50 (HL-60): 6.1 µM; IC50 (SK-HEP1): 7.9 µM
